Consider 14 molecules from ChEMBL document CHEMBL6092224, “The Discovery and Preclinical Profile of ALG-000184, a Prodrug of the Potent Hepatitis B Virus Capsid Assembly Modulator ALG-001075” (J Med Chem, 2024).

The test system of data set [1] is Hepatitis B virus. As to the kind of experiment: Antiviral activity against HBV infected in human HepG2.117 cells by qPCR analysis. In kind it is functional, organism-based. The procedure, abridged: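 HepG2.117 cells (integrated genotype D HBV genome, Tet-off promoter; kept in 1 μg/mL doxycycline) were seeded at 20,000 cells/well and given serial compound dilutions (2% DMSO) for 3 days at 37 °C. Lysates were taken in 0.33% NP40. Intracellular HBV DNA was quantified by qPCR and EC50/EC90 derived. For serum shift, 40% human serum was present during incubation. Mean ± SEM, n=3 (serum) or 13.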

The nature of data set [2]: Toxicity in C57BL/6 mouse infected with AAV-Hepatitis B virus assessed as change in body weight at 50 mg/kg, po bid for 56 days followed by induction of compound washout period for 14 days. The following applies: in vivo, 1680 h, time 70 day. In kind it is organism-based.
Data set [3] is described as follows: Toxicity in C57BL/6 mouse infected with AAV-Hepatitis B virus assessed as change in ALT level at 50 mg/kg, po bid for 56 days followed by induction of compound washout period for 14 days. In kind it is organism-based. Conditions: in vivo, 1680 h, time 70 day.
The subject of data set [4] is Mus musculus. The data set can be described thus: Effect on HBeAg level in C57BL/6 mouse infected with AAV-Hepatitis B virus at 50 mg/kg, po bid for 56 days followed by induction of compound washout period for 14 days. The following applies: time 70.0 day. In kind it is functional, organism-based.
For data set [5], the system named is Hepatitis B virus. As to the kind of experiment: Antiviral activity against AAV-Hepatitis B virus infected in C57BL/6 mouse assessed as reduction in baseline HBV DNA production at 50 mg/kg, po bid for 56 days followed by induction of compound washout period measured after 7 days. In kind it is functional, organism-based. The following applies: time 63.0 day.

Data set [6] deals with Mus musculus. The data set can be described thus: Effect on HBsAg level in C57BL/6 mouse infected with AAV-Hepatitis B virus at 50 mg/kg, po bid for 56 days followed by induction of compound washout period for 14 days. In kind it is functional, organism-based. The following applies: time 70.0 day.
Data set [7] has as its system Hepatitis B virus. As to the kind of experiment: Antiviral activity against AAV-Hepatitis B virus infected in C57BL/6 mouse assessed as reduction in baseline HBV DNA production at 50 mg/kg, po qd measured after 7 days. In kind it is functional. Conditions: time 7 day.
Data set [8] in a line: Clearance in mouse. In kind it is ADME, organism-based. The following applies: in vivo.
The nature of data set [9]: Metabolic stability in mouse liver microsomes assessed as half life at 1 uM incubated upto 60 mins in presence of NADPH. In kind it is ADME, Microsome. The procedure, abridged: (§1)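 Compound at 1 μM incubated at 37 °C with liver microsomes of each species for 0, 15, 30 and 60 min, with and without NADPH; half-life determined.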
Data set [10] in a line: Metabolic stability in human liver microsomes assessed as half life at 1 uM incubated upto 60 mins in presence of NADPH. In kind it is ADME, Microsome. Summed up: as §1
Another data set has as its target hERG (KCNH2) (Homo sapiens, UniProt Q12809). The data set can be described thus: Inhibition of hERG expressed in mammalian cells at 10 uM by automated patch-clamp technique relative to control. The following applies: mammalian cells expressing hERG. In kind it is toxicity, cell-based. The procedure, abridged:
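Currents of hERG, Nav1.5 or Cav1.2 channels expressed in mammalian cells recorded by automated patch clamp (QPatch 48) at room temperature.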

Active and inactive are the calls of the source. No cut-off for these calls is given here.

Chain of hERG (KCNH2) (Q12809 whole entry): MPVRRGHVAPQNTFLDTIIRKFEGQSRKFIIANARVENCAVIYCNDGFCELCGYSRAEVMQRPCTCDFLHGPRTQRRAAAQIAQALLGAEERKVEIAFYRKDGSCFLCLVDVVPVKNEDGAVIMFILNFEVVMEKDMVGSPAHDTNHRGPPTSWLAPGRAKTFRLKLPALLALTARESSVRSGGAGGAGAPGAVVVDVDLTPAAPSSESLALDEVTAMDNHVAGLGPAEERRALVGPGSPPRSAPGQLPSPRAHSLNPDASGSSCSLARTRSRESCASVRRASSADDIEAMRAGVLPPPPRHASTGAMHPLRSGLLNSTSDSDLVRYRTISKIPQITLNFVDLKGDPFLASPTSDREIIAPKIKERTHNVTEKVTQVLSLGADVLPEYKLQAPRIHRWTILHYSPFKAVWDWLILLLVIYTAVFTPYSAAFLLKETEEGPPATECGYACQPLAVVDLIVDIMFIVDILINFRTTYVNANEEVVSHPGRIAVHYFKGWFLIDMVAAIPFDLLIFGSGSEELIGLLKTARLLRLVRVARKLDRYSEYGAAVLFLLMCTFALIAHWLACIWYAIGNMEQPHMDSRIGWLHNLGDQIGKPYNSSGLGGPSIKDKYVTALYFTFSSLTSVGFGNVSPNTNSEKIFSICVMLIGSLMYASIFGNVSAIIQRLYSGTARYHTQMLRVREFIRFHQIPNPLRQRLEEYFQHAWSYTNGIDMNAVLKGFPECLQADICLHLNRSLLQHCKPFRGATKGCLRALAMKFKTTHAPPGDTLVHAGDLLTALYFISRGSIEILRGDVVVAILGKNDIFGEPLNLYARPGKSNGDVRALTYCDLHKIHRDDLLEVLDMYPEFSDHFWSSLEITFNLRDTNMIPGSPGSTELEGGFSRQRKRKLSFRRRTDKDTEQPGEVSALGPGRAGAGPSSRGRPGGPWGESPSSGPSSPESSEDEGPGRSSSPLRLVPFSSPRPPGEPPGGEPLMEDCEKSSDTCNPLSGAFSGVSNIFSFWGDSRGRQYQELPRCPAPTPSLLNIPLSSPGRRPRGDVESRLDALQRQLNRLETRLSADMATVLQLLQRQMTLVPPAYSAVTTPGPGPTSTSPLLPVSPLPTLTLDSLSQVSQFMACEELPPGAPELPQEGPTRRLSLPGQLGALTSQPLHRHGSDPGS

For `C#CC(C)(C)NC(=O)C(=O)c1c(C)c(C(=O)Nc2ccc(F)c(C#N)c2)n(C)c1C`, the EC50 with Hepatitis B virus [1] is 1.49 nM.
In turn, `C#CC1(NC(=O)C(=O)c2c(C)c(C(=O)Nc3ccc(F)c(C#N)c3)n(C)c2C)CCOCC1` displayed an EC50 in the data set on Hepatitis B virus [1] of 2.11 nM.
As for `C#C[C@@H](C)NC(=O)C(=O)c1c(C)c(C(=O)Nc2ccc(F)c(C#N)c2)n(C)c1C`, the EC50 in the data set with Hepatitis B virus [1] is 1.32 nM.
On to `C#CC1(NC(=O)C(=O)c2c(C)c(C(=O)Nc3ccc(F)c(C#N)c3)n(C)c2C)CCCC1`, for which a half-maximal effect in the data set with Hepatitis B virus [1] (EC50) was put at 1.99 nM.
For the molecule `C#C[C@H](C)NC(=O)C(=O)c1c(C)c(C(=O)Nc2ccc(F)c(C#N)c2)n(C)c1C`, it took 0.98 nM to reach a half-maximal effect in the data set on Hepatitis B virus [1] (EC50).
Turning to `C[C@@H](NS(=O)(=O)c1cn(C)c(C(=O)Nc2ccnc(Cl)c2)c1F)C(F)(F)F`, the Activity entry in data set [2] is listed as “Non-toxic”; in [3] it was “Non-toxic”; in the data set with Hepatitis B virus [7], -2.5 log10IU/ml. Moreover, the result in the data set on Mus musculus [4], in the data set on Hepatitis B virus [5] and in the data set on Mus musculus [6] was inactive.
On to `C#CC1(NC(=O)C(=O)c2c(C)c(C(=O)Nc3ccc(F)c(C#N)c3)n(C)c2C)CC1`, for which the EC50 with Hepatitis B virus [1] was determined as 0.45 nM.
In turn, `C#CC1(NC(=O)C(=O)c2c(C)c(C(=O)Nc3ccc(F)c(C#N)c3)n(C)c2C)CC(F)(F)C1` yielded an EC50 in the data set on Hepatitis B virus [1] of 0.32 nM.
Still for that read-out and setting: the result for `C#CCNC(=O)C(=O)c1c(C)c(C(=O)Nc2ccc(F)c(C(F)(F)F)c2)n(C)c1C` reads 2.65 nM.
`C#CCNC(=O)C(=O)c1c(C)c(C(=O)Nc2ccc(F)c(F)c2)n(C)c1C` yielded an EC50 in the data set with Hepatitis B virus [1] of 2.6 nM. The same molecule showed a clearance in data set [8] of 78.2 mL/min/kg. The half-life at 1 µM in data set [9] is 40.4 min; in data set [10] it was greater than 60 min. Moreover, the inhibition at 10 µM on hERG (KCNH2) came to 31.2%.
The molecule `C#CC1(NC(=O)C(=O)c2c(C)c(C(=O)Nc3ccc(F)c(C#N)c3)n(C)c2C)CCS(=O)(=O)CC1` had a concentration for a half-maximal effect (EC50) in the data set on Hepatitis B virus [1] of 3.51 nM.
In the data set with Hepatitis B virus [1], `C#CCNC(=O)C(=O)c1c(C)c(C(=O)Nc2ccc(F)c(C)c2)n(C)c1C` gave an EC50 of 1.98 nM. In [8], the clearance turned out to be 54.3 mL/min/kg.
`C#CCNC(=O)C(=O)c1c(C)c(C(=O)Nc2ccc(F)c(C#N)c2)n(C)c1C` registered an EC50 in the data set with Hepatitis B virus [1] of 2.88 nM. In data set [8], this molecule yielded a clearance of 13.2 mL/min/kg.
In the case of `C#CC1(NC(=O)C(=O)c2c(C)c(C(=O)Nc3ccc(F)c(C#N)c3)n(C)c2C)CCC1`, the EC50 in the data set on Hepatitis B virus [1] is 0.73 nM.
